Measurements as given in ChEMBL document CHEMBL1139009, “Analogues of neurohypophyseal hormones, oxytocin and arginine vasopressin, conformationally restricted in the N-terminal part of the molecule” (J Med Chem, 2006).

Each compound was assayed against T1, Oxytocin receptor (Rattus norvegicus) (UniProt P70536) (assay: (§1) Uterotonic activity against OT receptor in Wistar rat in absence of magnesium).
T1 sequence (whole entry): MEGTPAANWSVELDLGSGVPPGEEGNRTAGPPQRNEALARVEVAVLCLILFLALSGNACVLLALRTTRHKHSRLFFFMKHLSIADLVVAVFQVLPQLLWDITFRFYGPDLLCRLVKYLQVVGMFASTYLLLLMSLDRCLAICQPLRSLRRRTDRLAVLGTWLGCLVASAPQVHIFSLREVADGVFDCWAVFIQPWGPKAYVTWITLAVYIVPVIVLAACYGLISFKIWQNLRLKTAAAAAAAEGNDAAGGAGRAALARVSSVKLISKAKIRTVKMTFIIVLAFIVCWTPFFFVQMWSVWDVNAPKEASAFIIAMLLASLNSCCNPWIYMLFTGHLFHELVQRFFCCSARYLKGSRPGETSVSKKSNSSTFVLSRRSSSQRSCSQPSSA
Assay type: functional
Outline: (§2)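 Isolated uterus from female Wistar rats estrogenized 48 h beforehand, tested in vitro without magnesium ions. Synthetic oxytocin served as standard. Dose-response curves from single administrations or cumulative dosing without washing. Values are means of three to five separate experiments.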

**Q.** With CC(C)[C@@H]1NC(=O)[C@H](C)N(Cc2ccccc2)C(=O)[C@H](Cc2ccc(O)cc2)NC(=O)CC2(CCCCC2)SSC[C@H](C(=O)N2CCC[C@H]2C(=O)N[C@@H](CCCN=C(N)N)C(=O)NCC(N)=O)NC(=O)[C@H](CC(N)=O)NC1=O as the compound, how does the Activity read?
**A.** 0 IU/mg

The compounds below were run against T2, Oxytocin receptor (Rattus norvegicus, UniProt P70536) (assay: as §1).
T2 sequence (P70536 whole entry): T1 sequence (whole entry)
Assay type: functional
Outline: as §2

**Q.** CC(C)C[C@H](NC(=O)[C@@H]1CCCN1C(=O)[C@@H]1CSSC[C@H](N)C(=O)N2CCN(C(=O)[C@@H]2Cc2ccccc2)[C@@H](Cc2ccccc2)C(=O)N[C@@H](CCC(N)=O)C(=O)N[C@@H](CC(N)=O)C(=O)N1)C(=O)NCC(N)=O [listing 1 of 2 here] was tested. Which pA2 did it give?
**A.** 6.82

**Q.** How did the pA2 turn out when NC(=O)CC[C@@H]1NC(=O)[C@H](Cc2ccccc2)NC(=O)[C@H](Cc2ccc(O)cc2)NC(=O)[C@@](N)(CO)CSSC[C@@H](C(=O)N2CCC[C@H]2C(=O)N[C@@H](CCCN=C(N)N)C(=O)NCC(N)=O)NC(=O)[C@H](CC(N)=O)NC1=O [listing 1 of 2 here] was run?
**A.** 6.4

**Q.** Which pA2 does the source give for CC(C)C[C@H](NC(=O)[C@@H]1CCCN1C(=O)[C@@H]1CSSCCC(=O)N2CCN(C(=O)[C@@H]2Cc2ccccc2)[C@@H](Cc2ccccc2)C(=O)N[C@@H](CCC(N)=O)C(=O)N[C@@H](CC(N)=O)C(=O)N1)C(=O)NCC(N)=O [listing 1 of 2 here] here?
**A.** 6.5

**Q.** With CC(C)C[C@H](NC(=O)[C@@H]1CCCN1C(=O)[C@@H]1CSSC2(CCCCC2)CC(=O)N2CCN(C(=O)[C@@H]2Cc2ccccc2)[C@@H](Cc2ccccc2)C(=O)N[C@@H](CCC(N)=O)C(=O)N[C@@H](CC(N)=O)C(=O)N1)C(=O)NCC(N)=O [listing 1 of 2 here] as the compound, how does the pA2 read?
**A.** 6.72

Organism: Rattus norvegicus
Test: Antidiuretic activity against V2 receptor in Wistar rat at antidiuresis half life of 60 min
Assay type: functional, Urine

**Q.** For CC(C)C[C@H](NC(=O)[C@@H]1CCCN1C(=O)[C@@H]1CSSCCC(=O)N2CCN(C(=O)[C@@H]2Cc2ccccc2)[C@@H](Cc2ccccc2)C(=O)N[C@@H](CCC(N)=O)C(=O)N[C@@H](CC(N)=O)C(=O)N1)C(=O)NCC(N)=O [listing 2 of 2 here], which Activity is on record?
**A.** <0.04 IU/mg

**Q.** Which Activity does the source give for NC(=O)CC[C@@H]1NC(=O)[C@H](Cc2ccccc2)NC(=O)[C@H](Cc2ccc(O)cc2)NC(=O)[C@@](N)(CO)CSSC[C@@H](C(=O)N2CCC[C@H]2C(=O)N[C@@H](CCCN=C(N)N)C(=O)NCC(N)=O)NC(=O)[C@H](CC(N)=O)NC1=O [listing 2 of 2 here] here?
**A.** 4.5 IU/mg

**Q.** Which Activity does the source give for CC(C)[C@@H]1NC(=O)[C@H](C)N(Cc2ccccc2)C(=O)[C@H](Cc2ccc(O)cc2)NC(=O)CCSSC[C@@H](C(=O)N2CCC[C@H]2C(=O)N[C@@H](CCCN=C(N)N)C(=O)NCC(N)=O)NC(=O)[C@H](CC(N)=O)NC1=O here?
**A.** <0.04 IU/mg

**Q.** For CC(C)[C@@H]1NC(=O)[C@H](C)N(Cc2ccccc2)C(=O)[C@H](Cc2ccc(O)cc2)NC(=O)[C@@H](N)CSSC[C@@H](C(=O)N2CCC[C@H]2C(=O)N[C@@H](CCCN=C(N)N)C(=O)NCC(N)=O)NC(=O)[C@H](CC(N)=O)NC1=O, which Activity is on record?
**A.** <0.04 IU/mg

**Q.** CC(C)C[C@H](NC(=O)[C@@H]1CCCN1C(=O)[C@@H]1CSSC[C@H](N)C(=O)N2CCN(C(=O)[C@@H]2Cc2ccccc2)[C@@H](Cc2ccccc2)C(=O)N[C@@H](CCC(N)=O)C(=O)N[C@@H](CC(N)=O)C(=O)N1)C(=O)NCC(N)=O [listing 2 of 2 here] was tested. Which Activity did it give?
**A.** <0.04 IU/mg

**Q.** For CC(C)[C@@H]1NC(=O)[C@H](C)N(Cc2ccccc2)C(=O)[C@H](Cc2ccc(O)cc2)NC(=O)CC2(CCCCC2)SSC[C@@H](C(=O)N2CCC[C@H]2C(=O)N[C@@H](CCCN=C(N)N)C(=O)NCC(N)=O)NC(=O)[C@H](CC(N)=O)NC1=O, which Activity is on record?
**A.** <0.04 IU/mg

**Q.** How did the Activity turn out when CC(C)C[C@H](NC(=O)[C@@H]1CCCN1C(=O)[C@@H]1CSSC2(CCCCC2)CC(=O)N2CCN(C(=O)[C@@H]2Cc2ccccc2)[C@@H](Cc2ccccc2)C(=O)N[C@@H](CCC(N)=O)C(=O)N[C@@H](CC(N)=O)C(=O)N1)C(=O)NCC(N)=O [listing 2 of 2 here] was run?
**A.** <0.04 IU/mg

Organism: Rattus norvegicus
Test: Antidiuretic activity against V2 receptor in Wistar rat at antidiuresis half life of 200 min
Assay type: functional, Urine

**Q.** NC(=O)CC[C@@H]1NC(=O)[C@H](Cc2ccccc2)NC(=O)[C@H](Cc2ccc(O)cc2)NC(=O)[C@@](N)(CO)CSSC[C@@H](C(=O)N2CCC[C@H]2C(=O)N[C@@H](CCCN=C(N)N)C(=O)NCC(N)=O)NC(=O)[C@H](CC(N)=O)NC1=O [listing 2 of 2 here] was tested. Which Activity did it give?
**A.** 22.5 IU/mg

What follows are compounds tested against Vasopressin V1a receptor (Rattus norvegicus) (UniProt P30560) (assay: Pressor activity against V1a receptor in Wistar rat).
Chain of Vasopressin V1a receptor (Rattus norvegicus) (P30560 whole entry, looked up): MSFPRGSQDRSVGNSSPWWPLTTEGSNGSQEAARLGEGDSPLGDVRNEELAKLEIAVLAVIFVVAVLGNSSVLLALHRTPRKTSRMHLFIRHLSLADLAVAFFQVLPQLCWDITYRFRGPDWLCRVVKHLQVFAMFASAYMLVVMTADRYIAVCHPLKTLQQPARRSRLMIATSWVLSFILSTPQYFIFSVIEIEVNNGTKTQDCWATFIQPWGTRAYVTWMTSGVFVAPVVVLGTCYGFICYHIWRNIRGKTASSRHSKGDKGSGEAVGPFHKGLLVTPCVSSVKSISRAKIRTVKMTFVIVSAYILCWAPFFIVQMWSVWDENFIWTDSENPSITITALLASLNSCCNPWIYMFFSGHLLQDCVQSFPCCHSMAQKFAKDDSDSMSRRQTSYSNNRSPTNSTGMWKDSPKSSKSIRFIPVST

**Q.** With CC(C)C[C@H](NC(=O)[C@@H]1CCCN1C(=O)[C@H]1CSSCCC(=O)N2CCN(C(=O)[C@@H]2Cc2ccccc2)[C@@H](Cc2ccccc2)C(=O)N[C@@H](CCC(N)=O)C(=O)N[C@@H](CC(N)=O)C(=O)N1)C(=O)NCC(N)=O as the compound, how does the pressor activity read?
**A.** 0 IU/mg

**Q.** Which pressor activity does the source give for CC(C)C[C@H](NC(=O)[C@@H]1CCCN1C(=O)[C@H]1CSSC2(CCCCC2)CC(=O)N2CCN(C(=O)[C@@H]2Cc2ccccc2)[C@@H](Cc2ccccc2)C(=O)N[C@@H](CCC(N)=O)C(=O)N[C@@H](CC(N)=O)C(=O)N1)C(=O)NCC(N)=O here?
**A.** 0 IU/mg

**Q.** Which pressor activity does the source give for CC(C)[C@@H]1NC(=O)[C@H](C)N(Cc2ccccc2)C(=O)[C@H](Cc2ccc(O)cc2)NC(=O)CC2(CCCCC2)SSC[C@H](C(=O)N2CCC[C@H]2C(=O)N[C@@H](CCCN=C(N)N)C(=O)NCC(N)=O)NC(=O)[C@H](CC(N)=O)NC1=O here?
**A.** 0 IU/mg

**Q.** NC(=O)CC[C@@H]1NC(=O)[C@H](Cc2ccccc2)NC(=O)[C@H](Cc2ccc(O)cc2)NC(=O)[C@@](N)(CO)CSSC[C@H](C(=O)N2CCC[C@H]2C(=O)N[C@@H](CCCN=C(N)N)C(=O)NCC(N)=O)NC(=O)[C@H](CC(N)=O)NC1=O was tested. Which pressor activity did it give?
**A.** 0.18 IU/mg

**Q.** Which pressor activity does the source give for CC(C)C[C@H](NC(=O)[C@@H]1CCCN1C(=O)[C@H]1CSSC[C@@H](N)C(=O)N2CCN(C(=O)[C@@H]2Cc2ccccc2)[C@@H](Cc2ccccc2)C(=O)N[C@@H](CCC(N)=O)C(=O)N[C@@H](CC(N)=O)C(=O)N1)C(=O)NCC(N)=O here?
**A.** 0 IU/mg

**Q.** How did the pressor activity turn out when CC(C)[C@@H]1NC(=O)[C@H](C)N(Cc2ccccc2)C(=O)[C@H](Cc2ccc(O)cc2)NC(=O)CCSSC[C@H](C(=O)N2CCC[C@H]2C(=O)N[C@@H](CCCN=C(N)N)C(=O)NCC(N)=O)NC(=O)[C@H](CC(N)=O)NC1=O was run?
**A.** 0 IU/mg

**Q.** With CC(C)[C@@H]1NC(=O)[C@H](C)N(Cc2ccccc2)C(=O)[C@H](Cc2ccc(O)cc2)NC(=O)[C@H](N)CSSC[C@H](C(=O)N2CCC[C@H]2C(=O)N[C@@H](CCCN=C(N)N)C(=O)NCC(N)=O)NC(=O)[C@H](CC(N)=O)NC1=O as the compound, how does the pressor activity read?
**A.** 0 IU/mg
